For series [1], the target named is T1, Peroxisome proliferator-activated receptor alpha (Homo sapiens) (UniProt Q07869).
T1 sequence (whole entry): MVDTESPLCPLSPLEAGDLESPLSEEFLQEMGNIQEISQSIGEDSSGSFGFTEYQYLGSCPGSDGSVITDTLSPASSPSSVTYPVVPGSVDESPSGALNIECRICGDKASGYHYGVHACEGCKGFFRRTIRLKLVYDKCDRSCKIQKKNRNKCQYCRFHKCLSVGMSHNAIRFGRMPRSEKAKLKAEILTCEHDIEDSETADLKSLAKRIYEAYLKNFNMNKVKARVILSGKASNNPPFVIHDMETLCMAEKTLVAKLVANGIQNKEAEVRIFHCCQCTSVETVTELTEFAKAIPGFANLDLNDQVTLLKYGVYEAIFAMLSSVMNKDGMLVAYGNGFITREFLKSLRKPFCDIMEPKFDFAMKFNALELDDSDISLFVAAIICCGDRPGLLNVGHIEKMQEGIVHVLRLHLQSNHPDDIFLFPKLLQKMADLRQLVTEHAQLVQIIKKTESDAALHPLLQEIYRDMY
The series is described as follows: Agonist activity at human PPAR alpha in HepG2 cells by PPAR-GAL4 transactivation assay relative to GW-2331. In kind it is functional, cell-based. The essentials:
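Human PPARα–GAL4 chimera in HepG2 cells, transactivation read-out. Compounds titrated. EC50 taken as the concentration giving half of the compound's own maximal response. Percent maximal activation expressed relative to GW2331 as the standard full agonist. Where no plateau was reached, only maximal activity was reported.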

For series [2], the target named is T2, Peroxisome proliferator-activated receptor alpha (Homo sapiens, UniProt Q07869).
T2 sequence (Q07869 whole entry): T1 sequence (whole entry)
The series is described as follows: Agonist activity at human PPAR alpha in HepG2 cells by PPAR-GAL4 transactivation assay. It is filed as functional, cell-based.

The target in series [3] is T3, Peroxisome proliferator-activated receptor gamma (Homo sapiens, UniProt P37231).
T3 sequence (P37231 whole entry): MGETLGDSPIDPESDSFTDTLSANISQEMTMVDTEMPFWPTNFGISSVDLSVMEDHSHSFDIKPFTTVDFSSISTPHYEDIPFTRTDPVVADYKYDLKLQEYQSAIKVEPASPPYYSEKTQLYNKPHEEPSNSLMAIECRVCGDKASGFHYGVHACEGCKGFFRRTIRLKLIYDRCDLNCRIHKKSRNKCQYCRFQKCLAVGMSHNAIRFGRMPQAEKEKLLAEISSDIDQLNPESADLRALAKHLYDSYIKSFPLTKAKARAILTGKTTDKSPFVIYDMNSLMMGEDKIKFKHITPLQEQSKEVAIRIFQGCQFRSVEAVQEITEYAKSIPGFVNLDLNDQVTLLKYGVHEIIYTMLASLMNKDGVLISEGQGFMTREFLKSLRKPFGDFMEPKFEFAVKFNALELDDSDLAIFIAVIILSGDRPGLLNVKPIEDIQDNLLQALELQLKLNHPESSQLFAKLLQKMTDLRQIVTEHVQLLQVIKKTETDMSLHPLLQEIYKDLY
Description: Agonist activity at human PPAR gamma in HepG2 cells by PPAR-GAL4 transactivation assay. In kind it is functional, cell-based.

For series [4], the target named is T2, Peroxisome proliferator-activated receptor alpha. The series is described as follows: Displacement of radiolabeled GW-2331 from human PPAR alpha by SPA assay.
Series [5] has as its system Mus musculus. The series is described as follows: Increase in body weight in db/db mouse at 30 mg/kg, po after 8 day. In kind it is functional.
The target in series [6] is T1, Peroxisome proliferator-activated receptor alpha (Homo sapiens). As to conditions: 100 uM.
For series [7], the system named is Mus musculus. The series is described as follows: Increase in body weight in db/db mouse at 3 mg/kg, po after 8 day. It is filed as functional.
The subject of series [8] is Mus musculus. Description: Reduction of plasma triglycerides in db/db mouse at 30 mg/kg, po after 8 day. It is filed as functional. Set-up: scale not given: the % may be the effect or the level left.
Series [9] has as its system Mus musculus. Description: Reduction of plasma triglycerides in db/db mouse at 3 mg/kg, po after 8 day. More on the design: scale not given: the % may be the effect or the level left. In kind it is functional.
Series [10] concerns Mus musculus. The series is described as follows: Reduction of plasma glucose in db/db mouse at 3 mg/kg, po after 8 day. In kind it is functional. Set-up: scale not given: the % may be the effect or the level left.
The test system of series [11] is Mus musculus. Description: Reduction of hematocrit in db/db mouse at 30 mg/kg, po after 8 day. In kind it is functional. Set-up: scale not given: the % may be the effect or the level left.
Series [12] has as its system Mus musculus. Description: Reduction of plasma glucose in db/db mouse at 30 mg/kg, po after 8 day. More on the design: scale not given: the % may be the effect or the level left. In kind it is functional.
For series [13], the system named is Mus musculus. Description: Reduction of hematocrit in db/db mouse at 3 mg/kg, po after 8 day. It is filed as functional. More on the design: scale not given: the % may be the effect or the level left.
For series [14], the target named is T3, Peroxisome proliferator-activated receptor gamma. The series is described as follows: Displacement of radiolabeled darglitazone from human PPAR gamma by SPA assay.
Series [15] in a line: Clearance in iv dosed Sprague-Dawley rat. In kind it is ADME, organism-based. As to conditions: in vivo. The essentials:
(§1)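 Male Sprague–Dawley rats were given the compound both orally and intravenously. Clearance comes from the iv leg. Half-life and AUC come from the oral leg, with AUC reported dose-normalized. Oral bioavailability compares the oral and iv exposures.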

The nature of series [16]: Oral bioavailability in Sprague-Dawley rat. As to conditions: in vivo. In kind it is ADME, organism-based. The essentials:
as §1

Series [17] in a line: Half life in orally dosed Sprague-Dawley rat. In kind it is ADME, organism-based. Conditions: in vivo, po. The essentials: as §1
Series [18] is described as follows: AUC in orally dosed Sprague-Dawley rat. In kind it is ADME, organism-based. Conditions: plasma, po. In outline:
as §1

In series [1], `Cc1oc(-c2ccccc2)nc1CCOc1ccc(CC2(C(=O)O)CCCO2)nc1` (stereo unspecified) returned an Activity of 90%.

`COc1ccc(-c2nc(CCOc3ccc(CC4(C(=O)O)CCCO4)nc3)c(C)o2)cc1` (stereo unspecified): the EC50 (in general, the concentration that produces a half-maximal response) in series [2] was 437 nM; in series [3] it was 105 nM. Further, the Activity in [1] was 95%. For the same molecule, the Ki – broadly, a measure of affinity in units of concentration, obtained from inhibition or displacement – in [4] is 840 nM.

For `Cc1oc(-c2ccc(Cl)cc2)nc1CCOc1ccc(CC2(C(=O)O)CCCO2)nc1` (stereo unspecified), the concentration for a half-maximal effect (EC50) in series [2] was determined as 48 nM; in [3] it was 130 nM. In series [1], this molecule registered an Activity of 122%.

Take `Cc1oc(-c2ccccc2)nc1CCOc1ccc(CC2(C(=O)O)CCCCO2)nc1` (stereo unspecified): the 50% effective concentration (EC50) in [2] and in series [3] was more than 10000 nM each time. For the same molecule, the Activity in series [1] turned out to be 5%.

`CN(CCOc1ccc(CC2SC(=O)NC2=O)cc1)c1ccccn1` (stereo unspecified) [ROSIGLITAZONE]: the Activity in the series with Mus musculus [5] came out at 17.4%; in the series on Mus musculus [7] it was 9.5%; in the series on Mus musculus [8], 106%; in the series with Mus musculus [9], 83%; in the series on Mus musculus [10], 51%; in the series on Mus musculus [11], 5.2%. For the same molecule, the results for the Activity in the series with Mus musculus [12] and in the series on Mus musculus [13] were 74% and 1.2%, respectively. The inhibition (as a rule, the drop in the measured response relative to a control, in per cent) in series [6] stood at 45%.

For `COC(Cc1ccc(OCCc2nc(-c3ccccc3)oc2C)cn1)C(=O)O` (stereo unspecified), the concentration for a half-maximal effect (EC50) stood at 3140 nM in series [2] and 280 nM in [3]. In series [1], this molecule came in with an Activity of 95%. Further, the Ki in [14] amounted to 348 nM; in [4], 3700 nM.

`Cc1oc(-c2ccccc2)nc1CCOc1ccc(C[C@@]2(C(=O)O)CCCO2)nc1` showed an Activity in series [1] of 6%.

Turning to `Cc1oc(-c2ccccc2)nc1CCOc1cnc(CC2(C(=O)O)CCCO2)cn1` (stereo unspecified), the EC50 in series [2] turned out to be 1890 nM; in series [3], 156 nM. For the same molecule, the Activity in [1] amounted to 77%. The Ki in [14] is 160 nM; in series [4], 3490 nM.

On to `CCOC(Cc1ccc(OCCCc2nc(-c3ccccc3)oc2C)cn1)C(=O)O` (stereo unspecified), for which, in series [2], the midpoint of the response, the EC50, lay at 886 nM. Also, in series [1], the Activity was found to be 76%. Besides, in [4], affinity was put at a Ki of 840 nM.

On to `COC(C)(Cc1ccc(OCCc2nc(-c3ccccc3)oc2C)cn1)C(=O)O` (stereo unspecified), for which the 50% effective concentration (EC50) is 882 nM in series [2] and 335 nM in [3]. This molecule gave an Activity in series [1] of 114%. The inhibition constant (Ki) worked out at 1600 nM in [14] and 4800 nM in series [4].

Take `Cc1oc(-c2ccccc2)nc1CCOc1ncc(CC2(C(=O)O)CCCO2)cn1` (stereo unspecified): the EC50 in series [2] is more than 10000 nM; in series [3], 2500 nM. Moreover, the Activity in series [1] is 58%.

`Cc1cccc(-c2nc(CCOc3ccc(CC4(C(=O)O)CCCO4)nc3)c(C)o2)c1` (stereo unspecified): the EC50 was 867 nM in [2] and 12 nM in [3]. In [1], this molecule had an Activity of 93%.

In the case of `COc1cccc(-c2nc(CCOc3ccc(CC4(C(=O)O)CCCO4)nc3)c(C)o2)c1` (stereo unspecified), the EC50 in series [2] came to 1570 nM; in [3] it was 5 nM. The molecule also registered an Activity in series [1] of 98%.

Take `CCOC(Cc1ccc(OCCc2nc(-c3ccccc3)oc2C)cn1)C(=O)O` (stereo unspecified): the values for the 50% effective concentration (EC50) in [2] and in series [3] were 1230 nM and 129 nM, respectively. Also, the Activity in [1] turned out to be 100%. In addition, the figures for the Ki in series [14] and in series [4] were 73 nM and 2000 nM, respectively.

Take `Cc1oc(-c2ccccc2)nc1CCOc1ccc(C[C@]2(C(=O)O)CCCO2)nc1`: the Activity in the series on Mus musculus [5] worked out at 20.5%; in series [1], 97%; in the series on Mus musculus [7], 15.5%; in the series on Mus musculus [8], 119%; in the series on Mus musculus [9], 105%; in the series on Mus musculus [10], 74%. Besides, the values for the Activity in the series on Mus musculus [11], in the series on Mus musculus [12] and with Mus musculus [13] were 4.4%, 94% and 4.3%, respectively. The clearance (as a rule, the rate of elimination divided by the concentration) in series [15] stood at 16.7 mL/min/kg. Besides, the bioavailability (commonly dose-corrected exposure relative to a reference, in per cent) in [16] is 58%. The half-life (commonly the time needed for the level to fall by half in the phase considered) in series [17] is 1.6 h. The AUC – broadly, concentration integrated over time – in series [18] worked out at 1200 ng·h/mL.

The values are drawn from ChEMBL document CHEMBL1139747, “Pyridine-2-propanoic acids: Discovery of dual PPARalpha/gamma agonists as antidiabetic agents” (Bioorg Med Chem Lett, 2006).
